{
  "source": "ChEMBL document CHEMBL5705906",
  "about": "(Nat Commun, 2017)",
  "key": {"BaF3 [1]": {"test_system": "BaF3", "assay": "Inhibition of EGFR-C797S/T790M/L858R mutant in mouse BaF3 cells assessed as inhibition of S6 phosphorylation at 10 to 1000 nM incubated for 6 hrs by Western blotting analysis", "format": "cell-based", "conditions": "dose 10-1000 nM", "procedure,_shortened": "(§1)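 Ba/F3 cells expressing EGFR-L858R-series mutants treated with inhibitors for 6 h. SDS lysates quantified by BCA, run on SDS-PAGE and blotted to PVDF. Probed for phospho-EGFR (Tyr1068), total EGFR and downstream phospho-proteins.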"}, "BaF3 [2]": {"test_system": "BaF3", "assay": "Inhibition of EGFR-C797S/T790M/L858R mutant expressed in mouse BaF3 cells assessed as inhibition of ERK phosphorylation at 10 to 1000 nM incubated for 6 hrs by Western blotting analysis", "format": "cell-based", "conditions": "dose 10-1000 nM", "procedure,_shortened": "as §1"}, "BaF3 [3]": {"test_system": "BaF3", "assay": "Inhibition of EGFR-C797S/T790M/L858R mutant in mouse BaF3 cells assessed as inhibition of EGFR phosphorylation at 10 to 1000 nM incubated for 6 hrs by Western blotting analysis", "format": "cell-based", "conditions": "dose 10-1000 nM", "procedure,_shortened": "as §1"}, "BaF3 [4]": {"test_system": "BaF3", "assay": "Inhibition of EGFR-C797S/T790M/L858R mutant expressed in mouse BaF3 cells assessed as inhibition of Akt phosphorylation at 10 to 1000 nM incubated for 6 hrs by Western blotting analysis", "format": "cell-based", "conditions": "dose 10-1000 nM", "procedure,_shortened": "as §1"}, "BaF3 [5]": {"test_system": "BaF3", "assay": "Inhibition of EGFR-C797S/T790M/del19 mutant in mouse BaF3 cells assessed as reduction in EGFR phosphorylation at 300 nM incubated for 6 hrs by Western blotting analysis", "format": "cell-based"}, "PC-9 [6]": {"test_system": "PC-9", "assay": "Inhibition of EGFR T790M/del19 mutant in human PC-9 cells assessed as reduction in EGFR phosphorylation at 10 to 1000 nM by Western blotting analysis", "format": "cell-based", "conditions": "dose 10-1000 nM"}, "BaF3 [7]": {"test_system": "BaF3", "assay": "Inhibition of EGFR-C797S/T790M/del19 mutant in mouse BaF3 cells assessed as reduction in S6 phosphorylation at 10 to 1000 nM by Western blotting analysis", "format": "cell-based", "conditions": "dose 10-1000 nM"}, "NCI-H460": {"test_system": "NCI-H460", "assay": "Anticancer activity against KRAS-mutated human NCI-H460 cells assessed as reduction in cell viability at 1 to 10000 nM incubated for 72 hrs by CellTiter-Glo assay", "format": "functional, cell-based", "conditions": "dose 1-10000 nM"}, "BaF3 [8]": {"test_system": "BaF3", "assay": "Inhibition of EGFR-C797S/T790M/del19 mutant in mouse BaF3 cells assessed as reduction in EGFR phosphorylation at 10 to 1000 nM by Western blotting analysis", "format": "cell-based", "conditions": "dose 10-1000 nM"}, "A549": {"test_system": "A549", "assay": "Anticancer activity against KRAS-mutated human A549 cells assessed as reduction in cell viability at 1 to 10000 nM incubated for 72 hrs by CellTiter-Glo assay", "format": "functional, cell-based", "conditions": "dose 1-10000 nM"}, "BaF3 [9]": {"test_system": "BaF3", "assay": "Inhibition of EGFR-C797S/T790M/del19 mutant in mouse BaF3 cells assessed as reduction in S6 protein level at 10 to 1000 nM by Western blotting analysis", "format": "cell-based", "conditions": "dose 10-1000 nM"}, "PC-9 [10]": {"test_system": "PC-9", "assay": "Inhibition of EGFR T790M/del19 mutant in human PC-9 cells assessed as reduction in S6 phosphorylation at 10 to 1000 nM by Western blotting analysis", "format": "cell-based", "conditions": "dose 10-1000 nM"}, "PC-9 [11]": {"test_system": "PC-9", "assay": "Inhibition of EGFR T790M/del19 mutant in human PC-9 cells assessed as reduction in ERK phosphorylation at 10 to 1000 nM by Western blotting analysis", "format": "cell-based", "conditions": "dose 10-1000 nM"}, "PC-9 [12]": {"test_system": "PC-9", "assay": "Inhibition of EGFR T790M/del19 mutant in human PC-9 cells assessed as reduction in Akt phosphorylation at 10 to 1000 nM by Western blotting analysis", "format": "cell-based", "conditions": "dose 10-1000 nM"}, "BaF3 [13]": {"test_system": "BaF3", "assay": "Inhibition of EGFR-C797S/T790M/del19 mutant in mouse BaF3 cells assessed as reduction in Akt phosphorylation at 10 to 1000 nM by Western blotting analysis", "format": "cell-based", "conditions": "dose 10-1000 nM"}, "BaF3 [14]": {"test_system": "BaF3", "assay": "Inhibition of EGFR-C797S/T790M/del19 mutant in mouse BaF3 cells assessed as reduction in ERK protein level at 10 to 1000 nM by Western blotting analysis", "format": "cell-based", "conditions": "dose 10-1000 nM"}, "BaF3 [15]": {"test_system": "BaF3", "assay": "Inhibition of EGFR-C797S/T790M/del19 mutant in mouse BaF3 cells assessed as reduction in Akt protein level at 10 to 1000 nM by Western blotting analysis", "format": "cell-based", "conditions": "dose 10-1000 nM"}, "BaF3 [16]": {"test_system": "BaF3", "assay": "Inhibition of EGFR-C797S/T790M/del19 mutant in mouse BaF3 cells assessed as reduction in ERK phosphorylation at 10 to 1000 nM by Western blotting analysis", "format": "cell-based", "conditions": "dose 10-1000 nM"}},
  "note": "Activity calls are given as the source filed them. No cut-off for these calls is given here.",
  "data": [
    {"smiles": "COc1cc(N2CCC(N3CCN(C)CC3)CC2)ccc1Nc1ncnc(Nc2ccccc2S(=O)(=O)C(C)C)n1", "values": [
      {"measurement": "inhibition", "setting": "BaF3 [1]", "value": "inactive"},
      {"measurement": "inhibition", "setting": "BaF3 [2]", "value": "inactive"},
      {"measurement": "inhibition", "setting": "BaF3 [3]", "value": "inactive"},
      {"measurement": "inhibition", "setting": "BaF3 [4]", "value": "inactive"}
    ]},
    {"smiles": "Cc1cc(Nc2ncc(Cl)c(Nc3ccccc3S(=O)(=O)C(C)C)n2)c(OC(C)C)cc1C1CCNCC1", "values": [
      {"measurement": "inhibition", "setting": "BaF3 [1]", "value": "inactive"},
      {"measurement": "inhibition", "setting": "BaF3 [2]", "value": "inactive"},
      {"measurement": "inhibition", "setting": "BaF3 [3]", "value": "inactive"},
      {"measurement": "inhibition", "setting": "BaF3 [4]", "value": "inactive"}
    ]},
    {"smiles": "Cc1ccc(C(=O)Nc2ccc(CN3CCN(C)CC3)c(C(F)(F)F)c2)cc1C#Cc1cnc2cccnn12", "values": [
      {"measurement": "inhibition", "setting": "BaF3 [5]", "value": "inactive"}
    ]},
    {"smiles": "CN(C)C/C=C/C(=O)Nc1cc2c(Nc3ccc(F)c(Cl)c3)ncnc2cc1O[C@H]1CCOC1", "note": "[AFATINIB]", "values": [
      {"measurement": "inhibition", "setting": "PC-9 [6]", "value": "Active"},
      {"measurement": "inhibition", "setting": "BaF3 [7]", "value": "inactive"},
      {"measurement": "Activity", "setting": "NCI-H460", "value": "Active"},
      {"measurement": "inhibition", "setting": "BaF3 [8]", "value": "inactive"},
      {"measurement": "Activity", "setting": "A549", "value": "Active"},
      {"measurement": "inhibition", "setting": "BaF3 [9]", "value": "inactive"},
      {"measurement": "inhibition", "setting": "PC-9 [10]", "value": "Active"},
      {"measurement": "inhibition", "setting": "PC-9 [11]", "value": "Active"},
      {"measurement": "inhibition", "setting": "PC-9 [12]", "value": "Active"},
      {"measurement": "inhibition", "setting": "BaF3 [13]", "value": "inactive"},
      {"measurement": "inhibition", "setting": "BaF3 [14]", "value": "inactive"},
      {"measurement": "inhibition", "setting": "BaF3 [15]", "value": "inactive"},
      {"measurement": "inhibition", "setting": "BaF3 [16]", "value": "inactive"}
    ]}
  ]
}
